Source: ChEMBL document CHEMBL1146554, “Antioxidative meroterpenoids from the brown alga Cystoseira crinita” (J Nat Prod, 2003)
Converted amounts (≈) assume the structure as drawn. The source made the active and inactive calls. No cut-off for these calls is given here.

Assays:
[1] = Cytotoxicity against human HM02 cells; type: functional
Procedure, shortened: (§1)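 Cytotoxicity tested on HM02 gastric adenocarcinoma, HepG2 hepatocellular carcinoma and MCF7 breast adenocarcinoma lines following NCI standards.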

[2] = system: Radical scavenging activity; experiment: Antioxidant activity assessed as DPPH radical scavenging activity at 6 uM after 30 mins; type: functional
Procedure, shortened: (§2)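 Samples in EtOH (100 µL) mixed with 25 µL of 1 mM DPPH in EtOH plus 75 µL EtOH, then shaken briefly. Kept 30 min at room temperature in the dark. Absorbance read at 517 nm. % scavenging calculated against control, with blank and sample-blank corrections.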

[3] = Antioxidant activity assessed as inhibition of FeSO4-induced lipid peroxidation at 33 uM by TBARS assay; type: functional
Procedure, shortened: (§3)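 Linolenic acid methyl ester oxidized under FeSO4 catalysis in 50 mM phosphate buffer pH 7.2 at 50 °C. BHT in ethanol added to stop further oxidation. TBARS developed with trichloroacetic and thiobarbituric acid, 60 °C for 30 min. Read A532 minus A600 background. % inhibition calculated versus uninhibited control, with blank and sample-blank corrections.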

[4] = Antioxidant activity assessed as inhibition of FeSO4-induced lipid peroxidation at 164 uM by TBARS assay; type: functional; procedure, shortened: as §3
[5] = system: Radical scavenging activity; experiment: Antioxidant activity assessed as DPPH radical scavenging activity at 230 uM after 30 mins; type: functional; procedure, shortened: as §2
[6] = system: Radical scavenging activity; experiment: Antioxidant activity assessed as DPPH radical scavenging activity at 23 uM after 30 mins; type: functional; procedure, shortened: as §2
[7] = system: HepG2; experiment: Cytotoxicity against human HepG2 cells; type: functional; procedure, shortened: as §1
[8] = system: Aspergillus pseudoglaucus; experiment: Antimicrobial activity against Eurotium repens at 50 ug/disk by agar diffusion assay; type: functional, organism-based
Procedure, shortened: (§4)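 Agar diffusion assay with discs loaded at 50 µg/disk, run against the bacteria, fungi and the green microalga Chlorella fusca.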

[9] = system: Escherichia coli; experiment: Antimicrobial activity against Escherichia coli at 50 ug/disk by agar diffusion assay; type: functional, organism-based; procedure, shortened: as §4
[10] = system: Microbotryum violaceum; experiment: Antimicrobial activity against Microbotryum violaceum at 50 ug/disk by agar diffusion assay; type: functional, organism-based; procedure, shortened: as §4
[11] = Antioxidant activity assessed as inhibition of FeSO4-induced lipid peroxidation at 8 uM by TBARS assay; type: functional; procedure, shortened: as §3
[12] = system: Radical scavenging activity; experiment: Antioxidant activity assessed as DPPH radical scavenging activity at 115 uM after 30 mins; type: functional; procedure, shortened: as §2
[13] = Superoxide radical scavenging activity assessed as trolox equivalents by photochemiluminescence assay
Procedure, shortened: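 Photochemiluminescence with luminol acting as photosensitizer and detection reagent, generating superoxide. Mix of 2.29 mL reagent 1 (solvent/diluent), 200 µL buffer reagent, 25 µL photosensitizer and 10 µL sample in ethanol or Trolox standard in water. Antioxidant capacity taken from the integral under the curve and expressed as Trolox equivalents.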

[14] = system: Priestia megaterium; experiment: Antimicrobial activity against Bacillus megaterium at 50 ug/disk by agar diffusion assay; type: functional, organism-based; procedure, shortened: as §4
[15] = system: Mycotypha microspora; experiment: Antimicrobial activity against Mycotypha microspora at 50 ug/disk by agar diffusion assay; type: functional, organism-based; procedure, shortened: as §4
[16] = Antioxidant activity assessed as inhibition of FeSO4-induced lipid peroxidation at 16 uM by TBARS assay; type: functional; procedure, shortened: as §3
[17] = system: Radical scavenging activity; experiment: Antioxidant activity assessed as DPPH radical scavenging activity at 12 uM after 30 mins; type: functional; procedure, shortened: as §2
[18] = ABTS radical scavenging activity assessed as trolox equivalents by TEAC assay; type: physicochemical
Procedure, shortened: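 ABTS radical cation made by passing ABTS in PBS through manganese dioxide, then filtered (0.2 µm). Diluted in 5 mM PBS pH 7.4 to A734 0.700 and preincubated 2 h at room temperature. 1 mL radical mixed with 200 µL ethanolic sample, vortexed 30 s, centrifuged. A734 of lower phase read exactly 2 min after mixing. PBS and ethanol blanks included. Trolox standards used; value is mM Trolox equivalent to 1.0 mM compound.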

[19] = Antioxidant activity assessed as inhibition of FeSO4-induced lipid peroxidation at 82 uM by TBARS assay; type: functional; procedure, shortened: as §3
[20] = system: Radical scavenging activity; experiment: Antioxidant activity assessed as DPPH radical scavenging activity at 58 uM after 30 mins; type: functional; procedure, shortened: as §2
[21] = system: [Chlorella] fusca; experiment: Antimicrobial activity against 'Chlorella' fusca at 50 ug/disk by agar diffusion assay; type: functional, organism-based; details: Scenedesmus fuscus; procedure, shortened: as §4
[22] = system: MCF7; experiment: Cytotoxicity against human MCF7 cells; type: functional; procedure, shortened: as §1

Activity [18]	Structure (SMILES)	Activity [2]	inhibition [3]	inhibition [4]	Activity [5]	Activity [6]	Activity [8]	Activity [9]	Activity [10]	inhibition [11]	Activity [12]	Activity [13]	Activity [14]	Activity [15]	inhibition [16]	Activity [17]	inhibition [19]	Activity [20]	Activity [21]	further results
–	CC(C)=CC(O)C/C(C)=C/CC/C(C)=C/C(=O)C/C(C)=C/Cc1cc(O)cc(C)c1O (stereo not drawn)	4.6%	17.6%	68.9%	96.1%	18.1%	inactive	inactive	inactive	7.8%	93.2%	–	inactive	inactive	11.7%	7.4%	55.4%	49.2%	inactive	–
–	CC1=CC(=O)C=C(C/C=C(\C)CC(=O)/C=C(\C)CC/C=C(\C)Cc2cc(C)co2)C1=O	1%	20.2%	43.3%	29%	2.9%	–	–	–	7.6%	16%	–	–	–	14.2%	2.2%	31.4%	8.1%	–	–
–	CC(C)=CC(O)C/C(C)=C/CC/C(C)=C\C(=O)C/C(C)=C/Cc1cc(O)cc(C)c1O (stereo not drawn)	5.8%	19.2%	70.3%	95.5%	17.1%	inactive	inactive	inactive	4.9%	95.5%	–	inactive	inactive	10.4%	9.7%	60.4%	55.2%	inactive	–
–	CC(C)=CCC/C(C)=C/CC/C(C)=C/C(=O)C/C(C)=C/Cc1cc(O)cc(C)c1O	6%	24.3%	70.8%	94.4%	24.4%	inactive	inactive	inactive	13.3%	95%	–	inactive	inactive	17%	8.6%	61.7%	67.4%	inactive	–
0.14 mmol/L	CC(C)=CCC/C(C)=C/CC/C(C)=C\C(=O)C/C(C)=C/Cc1cc(O)cc(C)c1O	6.9%	28.6%	71.8%	95.4%	25.5%	inactive	inactive	inactive	10.7%	95.4%	1.35 mmol/L	inactive	inactive	12.1%	11.8%	66.8%	67.2%	inactive	–
0.37 mmol/L	CC(C)=CC(=O)C/C(C)=C/CC/C(C)=C/C(=O)C/C(C)=C/Cc1cc(O)cc(C)c1O	7.6%	39.9%	72.2%	95.5%	29.1%	inactive	inactive	inactive	13.6%	95.7%	1.39 mmol/L	inactive	inactive	20.3%	14.3%	70.1%	80.8%	inactive	–

Structure (SMILES)	Activity [18]	Activity [2]	inhibition [3]	inhibition [4]	Activity [5]	Activity [6]	Activity [8]	Activity [9]	Activity [10]	inhibition [11]	Activity [12]	Activity [13]	Activity [14]	Activity [15]	inhibition [16]	Activity [17]	inhibition [19]	Activity [20]	Activity [21]	further results
C/C(=C/C(=O)C/C(C)=C/Cc1cc(O)cc(C)c1O)CC/C=C(\C)Cc1cc(C)co1	0.28 mmol/L	5.9%	38.9%	74.6%	95.8%	22.1%	inactive	inactive	inactive	16.4%	95.7%	0.79 mmol/L	inactive	inactive	25.2%	11%	66.6%	56.7%	inactive	GI50 [1]: 0.9 µg/mL (≈ 2.13 µM); LC50 [1]: 4.6 µg/mL (≈ 10.9 µM); TGI [1]: 2 µg/mL (≈ 4.73 µM); GI50 [7]: 1.7 µg/mL (≈ 4.02 µM); LC50 [7]: > 10 µg/mL; TGI [7]: 5 µg/mL (≈ 11.8 µM); GI50 [22]: 0.9 µg/mL (≈ 2.13 µM); LC50 [22]: 3.6 µg/mL (≈ 8.52 µM); TGI [22]: 1.7 µg/mL (≈ 4.02 µM)
